CHO parental Ca – signal in parental CHO cells, OX1R antagonist counter-screen; parental CHO-K1, ATP-induced calcium, Fluo-8 fluorescence; inhibition, % at 5.6 µM; actives 0.63% (n = 330,000); AID 463079;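 active = inhibition above that plate's mean sample inhibition plus 3 SD, cut at about 26% in these data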
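material = parental CHO cells | also added = ATP as calcium-mobilizing challenge | dosing = single point at 5.6 µM | detection = intracellular calcium via Fluo-8 no-wash fluorescent dye | read-out = % inhibition | benchmarks = low control ATP plus DMSO, high control DMSO only | repeats = one well per compound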
GalR3 antag – antagonists of human GalR3 | inhibition, % at 3 µM | O60755 | HEK293 GalR3-CNG cAMP membrane potential fluorescence; galR3 body fused to GalR1 C-terminus | actives 0.44% (n = 360,000) | AID 651719;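 active = inhibition above the screen-wide average plus 3 SD, cut at about 13% in these data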;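 note: forskolin and galanin both at EC90 stimulate the cells; cAMP rise reported by CNG channel membrane potential dye signal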
OX1R antag-1 – blocks the human orexin 1 receptor | CHO/OX1R cells, Fluo-8 calcium fluorescence, orexin A | actives 0.43% (n = 330,000) | O43613 | inhibition, % at 5 µM;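 active = inhibition above its plate's threshold, mean inhibition of all tested compounds on the plate plus 3 SD, cut at about 37% in these data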
Target sequence (O43613 whole entry, looked up): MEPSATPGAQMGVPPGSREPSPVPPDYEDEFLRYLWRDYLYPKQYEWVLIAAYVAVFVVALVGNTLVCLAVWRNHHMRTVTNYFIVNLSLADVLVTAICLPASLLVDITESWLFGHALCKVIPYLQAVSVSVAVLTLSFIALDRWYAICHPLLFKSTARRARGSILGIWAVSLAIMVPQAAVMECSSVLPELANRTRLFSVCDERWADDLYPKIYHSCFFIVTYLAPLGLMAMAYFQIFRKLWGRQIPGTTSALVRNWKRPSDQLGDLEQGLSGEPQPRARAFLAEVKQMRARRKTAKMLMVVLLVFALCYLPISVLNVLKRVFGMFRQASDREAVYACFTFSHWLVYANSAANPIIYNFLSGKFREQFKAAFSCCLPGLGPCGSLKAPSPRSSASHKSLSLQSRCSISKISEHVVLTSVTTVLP
TAAR1 antagonist – human TAAR1 antagonism | CHO RD-HGA16 TAAR1, Fluo-8 calcium fluorescence, antagonist | inhibition, % at 3 µM | actives 1.5% (n = 360,000);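 active = inhibition above a per-plate cutoff, the mean inhibition of test compounds on that plate plus 3 SD, cut at about 49% in these data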
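System: RD-HGA16 CHO cells with stable hTAAR1 and Gα16 | Probe or stimulus: EC80 β-phenethylamine stimulus | Dosing: 3 µM, single point | Times: Dye loading 75 min at 37 °C, then 30 min room temperature | Measured by: Fluo-8 calcium-sensitive fluorescence | Read-out basis: % inhibition of agonist calcium response | Replicates: n of 1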
TAAR1 ag – agonists of human TAAR1. CHO RD-HGA16 TAAR1, Fluo-8 calcium fluorescence; vehicle wells 0%, saturating PEA agonist 100%. activation, % at 3 µM. actives 0.99% (n = 360,000). AID 624467;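 active = activation above the mean activation of all test compounds in the run plus 3 SD, cut at about 38% in these data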
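Test system: RD-HGA16 (CHO) cells co-expressing Gα16 and hTAAR1 / Benchmarks: DMSO vehicle as 0%, PEA at EC100 as 100% / Repeats: no replicates (n 1) / Measure: % activation from peak over basal fluorescence ratio, DMSO-to-PEA scaled / Timing: 17-24 h plating, Fluo-8 75 min 37 °C, 30 min RT / Technique: kinetic Fluo-8 calcium fluorescence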
OX1R antag-2 – antagonists of human orexin 1 receptor (OX1R); OX1R-expressing cells, FRET antagonist read-out; inhibition, % at 6.6 µM; actives 1.8% (n = 330,000); AID 485270; in the data active = inhibition mostly above about 38%, no sharp cut-off; inactive = mostly below about 40%
Of the large screens only hits and unclear results are named; the others gave an inactive call. Only some compounds are listed: those with a hit (about 4.3% of all), similar ones and a draw of the others.

O=C(CN1C(=O)C2CCCCC2C1=O)Nc1nc2ccc(F)cc2s1 (stereo not drawn)	none
O=c1c2cc(F)ccc2sn1-c1ccc(F)cc1	OX1R antag-2 32 (no result: GalR3 antag, TAAR1 antagonist, TAAR1 ag)
COc1ccc(OC)c(NC(=O)c2cc3c(Cl)nc4ccccc4c3s2)c1	none
CC(=O)c1sc2nc(C)c3c(c2c1N)CCCC3	OX1R antag-2 50.2
CC(=O)c1cccc(NC(=O)COC(=O)c2cccc(N3C(=O)c4ccccc4C3=O)c2)c1	TAAR1 antagonist 49
CC[n+]1c(/C=C/C=C/N(C(C)=O)c2ccccc2)sc2ccccc21	TAAR1 antagonist 102.4
CCOC(=O)c1oc2cccc(O)c2c1C	OX1R antag-2 39.3
Cc1cc(C)cc(CC(=O)N2CCC2(C)C(=O)NS(=O)(=O)Cc2ccccc2)c1 (stereo not drawn)	none (no result: CHO parental Ca, OX1R antag-1, OX1R antag-2)
COc1ccc2nc(CC(C)(C)CC(=O)O)c[n+]([O-])c2c1	OX1R antag-2 68.9
Cc1ccc(NC(=O)C2CCN(S(=O)(=O)c3ccc4c(c3)NC(=O)C(C)S4)CC2)c(C)c1 (stereo not drawn)	none
CCCCc1ccc(NC(=S)N2CCCC(C)C2)cc1 (stereo not drawn)	none
O=C1N=C2N(CCN3CCCCC3)c3ccccc3N2/C1=C\c1ccc([N+](=O)[O-])s1	none (no result: CHO parental Ca, OX1R antag-1, OX1R antag-2)
COc1ccc(OC)c(CN2C(=O)CN(S(C)(=O)=O)CC2(C)C(=O)NCc2ccccc2)c1 (stereo not drawn)	none (no result: CHO parental Ca, OX1R antag-1, OX1R antag-2)
O=C(CN1C(=O)NC2(CCCC2)C1=O)Nc1ccc(F)c(Cl)c1	none
OC1(c2cccc(C(F)(F)F)c2)CCN(c2ncnc3c2[nH]c2ccc(F)cc23)CC1	TAAR1 antagonist 60 (no result: CHO parental Ca, OX1R antag-1, OX1R antag-2)
COc1ccc(NS(=O)(=O)c2ccc(N3CCCCC3)c(NC(=O)C(C)NC(N)=O)c2)cc1 (stereo not drawn)	none
O=C(CCc1c[nH]c2ccccc12)Nc1ccc(Nc2ccccc2)cc1	none (no result: CHO parental Ca, OX1R antag-1, OX1R antag-2)
CN=c1c([N+](=O)[O-])nn(-c2ccc3c(c2)OCCO3)n1O	OX1R antag-2 61.5
O=C(c1cc(-c2cccnc2)nc2ccc(Cl)cc12)N1CCN(S(=O)(=O)c2cccs2)CC1	TAAR1 antagonist 51
COc1ccc(C(=O)NCCCOc2cccnc2)cc1OC1CCN(C(C)=O)CC1	none
N#CC1=C(N)NC(SCC(=O)c2ccc(Cl)cc2)=C(C#N)C12CCCC2	OX1R antag-1 53, TAAR1 antagonist 51
CN(C)c1ccc(C(=O)c2ccc(N(C)C)c3ccccc23)cc1	CHO parental Ca 70.4, OX1R antag-2 55.2
CCCS(=O)(=O)c1nc(S(=O)(=O)c2ccc(Cl)cc2)c(N2CCC(O)CC2)s1	none
c1ccc(CNc2ccccn2)cc1	none
CSC1=NC(=O)/C(=C/c2ccc(SC)cc2)S1	OX1R antag-2 39
CCCCOC(=O)CSCC(=O)N1N=C(c2cccs2)CC1c1ccc(F)cc1 (stereo not drawn)	CHO parental Ca 29.0
CC(C)C[C@H]1CN([C@@H](CC(C)C)CN2CCCC2CN2C(=S)NC[C@@H]2Cc2ccccc2)C(=S)N1CC1CCCCC1 (stereo partly drawn)	none (no result: CHO parental Ca, OX1R antag-1, OX1R antag-2)
Cc1ccc(OCC(=O)N2CC(C)CC(C)C2)c([N+](=O)[O-])n1 (stereo not drawn)	none
COc1cccc2[nH]c3c(N4CCCCC4)ncnc3c12	GalR3 antag 96
CCOC(=O)Cc1csc(NC(=O)/C=C/c2ccc(Br)o2)n1	TAAR1 antagonist 48.6
COCCNC(=O)C(c1cccs1)N(CCc1ccccc1)C(=O)Cn1nnc2ccccc21 (stereo not drawn)	TAAR1 ag 40.2
CC1(C(=O)NS(=O)(=O)c2ccc(Cl)cc2)CCN1C(=O)c1ccc(C2CCCCC2)cc1 (stereo not drawn)	none (no result: CHO parental Ca, OX1R antag-1, OX1R antag-2)
CC(C)Oc1ccc(Br)cc1C(=O)N/N=C/c1c[nH]c2ccccc12	OX1R antag-2 40.2

Assay outcomes from PubChem.
